Measurements from ChEMBL document CHEMBL1649157, “Intracellular activity of antibiotics against Staphylococcus aureus in a mouse peritonitis model” (Antimicrob Agents Chemother, 2009).
Converted amounts (≈) assume the structure as drawn. The source made the active and inactive calls. The rule behind the calls is not given here.

Experiments:
Staphylococcus aureus [1] = experiment: Antibacterial activity against Staphylococcus aureus E19977 infected in NMRI mouse assessed as log reduction in bacterial cfu in peritoneum at 60 mg/kg, sc administered as single dose 2 hrs after infection measured within 4 hrs; format: functional; conditions: route subcutaneous
In short: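 Female NMRI mice were infected i.p. with S. aureus E19977 (10^7.7 CFU/ml, 0.5 ml, 5% mucin). They were treated 2 h post-inoculation with a single 60 mg/kg dose and sampled after 4 h of treatment. Peritoneal-wash CFU were plated on blood agar. Δlog10 CFU/ml was calculated against vehicle-treated controls with the same infection duration.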

[2] = Half life in human at 1000 mg, po; format: ADME, organism-based; conditions: in vivo
Staphylococcus aureus [3] = experiment: Antibacterial activity against Staphylococcus aureus E19977 infected in NMRI mouse assessed as log reduction in extracellular bacterial cfu in peritoneum at 60 mg/kg, sc administered as single dose 3 hrs after infection measured after 4 hrs; format: functional, organism-based; set-up: dose 60 mg/kg
In short: (§1)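 NMRI mice were infected i.p. with S. aureus E19977 in 5% mucin. A single dose (60 mg/kg or 10 mg/kg) was given 1, 2 or 3 h after inoculation, four mice per group. Peritoneal wash was sampled after 4 h of treatment and separated into total, extracellular and intracellular counts by lysostaphin/centrifugation. Δlog10 CFU/ml was calculated against vehicle-treated mice infected for the same time (5, 6 or 7 h).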

Staphylococcus aureus [4] = experiment: Antibacterial activity against Staphylococcus aureus E19977 infected in NMRI mouse assessed as log reduction in bacterial cfu in peritoneum at 200 mg/kg, sc administered as single dose 2 hrs after infection measured between 4 to 19 hrs; format: functional; conditions: route subcutaneous
In short: (§2)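 Female outbred NMRI mice (25 to 30 g) were infected i.p. with 0.5 ml of 10^7.7 CFU/ml S. aureus E19977 in 5% (wt/vol) mucin. The first dose was given 2 h after inoculation, either once or as three doses every 8 h, with four mice per group. Mice were euthanized 19 h after treatment onset and washed peritoneally with 2.0 ml saline. Total CFU were counted by duplicate spotting of 10-fold dilutions on 5% blood agar.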

Staphylococcus aureus [5] = experiment: Bactericidal activity against Staphylococcus aureus E19977 assessed as log reduction in cfu at 20 mg/liter after 24 hrs by time-kill study; format: functional, organism-based
In short: (§3)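 In vitro kinetic model simulating antibiotic elimination without inoculum change. Exponential-phase E19977 was added at a final 10^6.3 CFU/ml. Starting drug concentration matched the human free peak, with the human half-life simulated. Samples were plated on 5% blood agar at 0, 2, 4, 6, 8, 12 and 24 h, with growth controls in each run. Results are shown as mean and range, n = 2.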

Staphylococcus aureus [6] = experiment: Antibacterial activity against Staphylococcus aureus E19977 infected in NMRI mouse assessed as log reduction in extracellular bacterial cfu in peritoneum at 60 mg/kg, sc administered as single dose 2 hrs after infection measured after 4 hrs; format: functional, organism-based; set-up: dose 60 mg/kg; in short: as §1
Staphylococcus aureus [7] = experiment: Bactericidal activity against Staphylococcus aureus E19977 assessed as log reduction in cfu at 2 mg/liter upto 24 hrs by time-kill study; format: functional
In short: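 Clinical bacteremia isolate (penicillin-resistant, methicillin-susceptible). Exponential-phase bacteria were placed in an in vitro kinetic model that simulates drug elimination without changing the inoculum. The starting drug level matched the human free peak serum concentration after a single dose, with simulated human elimination half-life. Samples were taken at 0, 2, 4, 6, 8, 12 and 24 h, with growth controls in each run.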

Staphylococcus aureus [8] = experiment: Antibacterial activity against Staphylococcus aureus E19977 infected in NMRI mouse assessed as log reduction in bacterial cfu in peritoneum at 200 mg/kg, sc administered 2 hrs after infection measured after 4 hrs; format: functional, organism-based; set-up: dose 200 mg/kg
In short: (§4)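 Dose–response in i.p.-infected NMRI mice (mucin adjuvant). Single doses of 200, 60, 30, 20 or 10 mg/kg were given 2 h after inoculation, with 4–16 mice per group. Peritoneal wash was sampled 4 h later and split by lysostaphin/centrifugation into total, extra- and intracellular counts, then expressed as Δlog10 CFU/ml against log dose. Vehicle controls were plotted as 0.3 mg/kg. Hill fit (variable slope); static dose interpolated.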

Staphylococcus aureus [9] = experiment: Antibacterial activity against Staphylococcus aureus E19977 infected in NMRI mouse assessed as log reduction in bacterial cfu in peritoneum at 200 mg/kg, sc administered 2 hrs after infection evry 8 hrs as three-dose regimen measured after 19 hrs; format: functional; conditions: route subcutaneous; in short: as §2
Staphylococcus aureus [10] = experiment: Antibacterial activity against Staphylococcus aureus E19977 infected in NMRI mouse assessed as log reduction in extracellular bacterial cfu in peritoneum at 10 to 200 mg/kg, sc administered 2 hrs after infection measured after 4 hrs; format: functional, organism-based; in short: as §4
Staphylococcus aureus [11] = experiment: Bactericidal activity against Staphylococcus aureus E19977 assessed as log reduction in cfu at 2 mg/liter after 24 hrs by time-kill study; format: functional, organism-based; in short: as §3
Staphylococcus aureus [12] = experiment: Bactericidal activity against Staphylococcus aureus E19977 assessed as log reduction in cfu at 20 mg/liter upto 24 hrs by time-kill study; format: functional
In short: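 In vitro kinetic model: exponential-phase bacteria at a final 10^6.3 CFU/ml were exposed to a starting concentration set to the human free peak level. Elimination followed the simulated human half-life. Samples were taken at 0, 2, 4, 6, 8, 12 and 24 h and counted on 5% blood agar (detection limit 25 CFU/ml). Growth controls were included; n = 2.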

Staphylococcus aureus [13] = experiment: Antibacterial activity against Staphylococcus aureus E19977 infected in NMRI mouse assessed as log reduction in bacterial cfu in peritoneum at 60 mg/kg, sc administered as single dose 2 hrs after infection measured after 4 hrs; format: functional, organism-based; set-up: dose 60 mg/kg; in short: as §1
Staphylococcus aureus [14] = experiment: Antibacterial activity against Staphylococcus aureus E19977 infected in NMRI mouse assessed as log reduction in intracellular bacterial cfu in peritoneum at 10 to 200 mg/kg, sc administered 2 hrs after infection measured after 4 hrs; format: functional, organism-based; in short: as §4
Staphylococcus aureus [15] = experiment: Antibacterial activity against Staphylococcus aureus E19977 infected in NMRI mouse assessed as log reduction in intracellular bacterial cfu in peritoneum at 200 mg/kg, sc administered as single dose 2 hrs after infection measured between 4 to 19 hrs; format: functional, organism-based; set-up: dose 200 mg/kg
In short: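 NMRI mice were infected i.p. and given one or three doses (every 8 h), starting 2 h post-inoculation, at 200 mg/kg or 60 mg/kg, four mice per group. Peritoneal washes were sampled over 19 h of treatment. Total, extracellular and intracellular CFU/ml (lysostaphin separation) were compared with the pretreatment level; mean ± range, n = 2. Untreated controls were sampled only at 6 h of infection.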

Staphylococcus aureus [16] = experiment: Antibacterial activity against Staphylococcus aureus E19977 infected in NMRI mouse assessed as log reduction in extracellular bacterial cfu in peritoneum at 200 mg/kg, sc administered 2 hrs after infection measured after 4 hrs; format: functional, organism-based; set-up: dose 200 mg/kg; in short: as §4
Staphylococcus aureus [17] = experiment: Antibacterial activity against Staphylococcus aureus E19977 infected in NMRI mouse assessed as log reduction in extracellular bacterial cfu in peritoneum at 200 mg/kg, sc administered 2 hrs after infection evry 8 hrs as three-dose regimen measured after 19 hrs; format: functional; conditions: route subcutaneous
Staphylococcus aureus [18] = experiment: Antibacterial activity against Staphylococcus aureus E19977 infected in NMRI mouse assessed as log reduction in intracellular bacterial cfu in peritoneum at 60 mg/kg, sc administered as single dose 1 hr after infection measured after 4 hrs; format: functional, organism-based; set-up: dose 60 mg/kg; in short: as §1
Staphylococcus aureus [19] = experiment: Bactericidal activity against Staphylococcus aureus E19977 assessed as log reduction in cfu at 1.5 mg/liter after 24 hrs by time-kill study; format: functional, organism-based; in short: as §3
Serum = experiment: Protein binding in human serum at 1000 mg, po; format: ADME, organism-based; conditions: in vivo
Staphylococcus aureus [20] = experiment: Antibacterial activity against Staphylococcus aureus E19977 by Etest; format: functional

With `Cc1onc(-c2c(Cl)cccc2Cl)c1C(=O)N[C@@H]1C(=O)N2[C@@H]1SC(C)(C)[C@@H]2C(=O)O` [DICLOXACILLIN] the FC (Staphylococcus aureus [1]) was less than 1, the half-life [2] was 1 h and the Activity (Staphylococcus aureus [3]) was “inactive”. For the same compound, the FC (Staphylococcus aureus [4]) was less than 1, the Activity (Staphylococcus aureus [5]) was “inactive” and the Activity (Staphylococcus aureus [6]) was “inactive”. For the same compound, the FC (Staphylococcus aureus [7]) was 2, the Activity (Staphylococcus aureus [8]) was “Active” and the FC (Staphylococcus aureus [9]) was 2. For the same compound, the Activity (Staphylococcus aureus [10]) was “Dose-dependent effect”, the Activity (Staphylococcus aureus [11]) was “inactive” and the FC (Staphylococcus aureus [12]) was greater than 2. The Activity (Staphylococcus aureus [13]) was “inactive”, the Activity (Staphylococcus aureus [14]) was “Dose-dependent effect” and the Activity (Staphylococcus aureus [15]) was “inactive”. The Activity (Staphylococcus aureus [16]) was “Active”, the FC (Staphylococcus aureus [17]) was 2 and the Activity (Staphylococcus aureus [18]) was “Active”. The Activity (Staphylococcus aureus [19]) was “inactive”, the Activity (Serum) was 95% and the MIC (Staphylococcus aureus [20]) was 0.5 µg/mL (≈ 1.06 µM).
